From ChEMBL document CHEMBL4196105, “Discovery of β-Arrestin Biased Ligands of 5-HT7R” (J Med Chem, 2018) come the findings set out here.

Assay [1] deals with 5-hydroxytryptamine receptor 5A (Homo sapiens, UniProt P47898). Put plainly: Displacement of [3H]LSD from human 5-HT5A receptor expressed in HEK cell membranes after 1.5 hrs by microbeta scintillation counting method. Summed up:
(§1)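 Radioligand binding performed by the NIMH Psychoactive Drug Screening Program. Crude membranes from cells expressing recombinant receptor, with [3H]LSD, in 50 mM Tris-HCl, 10 mM MgCl2, 1 mM EDTA, pH 7.4. Eleven test concentrations. Incubated 1.5 h at room temperature, protected from light. Filtered onto PEI-soaked GF/B filters, then scintillation counting. IC50 converted to Ki; at least three experiments in triplicate.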

The target of assay [2] is 5-hydroxytryptamine receptor 1D (Homo sapiens, UniProt P28221). Briefly: Displacement of [3H]LSD from human 5-HT1D receptor expressed in HEK cell membranes after 1.5 hrs by microbeta scintillation counting method. Summed up:
as §1

The target in assay [3] is T1, 5-hydroxytryptamine receptor 7 (Homo sapiens, UniProt P34969).
T1 sequence (P34969 whole entry): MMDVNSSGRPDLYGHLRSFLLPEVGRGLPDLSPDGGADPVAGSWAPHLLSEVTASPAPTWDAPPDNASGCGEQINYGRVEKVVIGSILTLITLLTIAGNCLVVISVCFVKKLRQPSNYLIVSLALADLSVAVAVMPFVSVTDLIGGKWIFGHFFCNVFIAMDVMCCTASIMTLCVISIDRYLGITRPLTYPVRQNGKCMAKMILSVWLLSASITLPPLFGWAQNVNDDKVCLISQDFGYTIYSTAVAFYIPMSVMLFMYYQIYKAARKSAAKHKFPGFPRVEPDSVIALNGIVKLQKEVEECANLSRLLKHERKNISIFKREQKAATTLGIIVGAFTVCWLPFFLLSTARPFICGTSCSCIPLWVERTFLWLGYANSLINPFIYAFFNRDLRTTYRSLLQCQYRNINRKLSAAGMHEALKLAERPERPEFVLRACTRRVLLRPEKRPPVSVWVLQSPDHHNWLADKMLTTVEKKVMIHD
In assay [4] the target is T2, 5-hydroxytryptamine receptor 3A (Homo sapiens, UniProt P46098).
T2 sequence (P46098 whole entry): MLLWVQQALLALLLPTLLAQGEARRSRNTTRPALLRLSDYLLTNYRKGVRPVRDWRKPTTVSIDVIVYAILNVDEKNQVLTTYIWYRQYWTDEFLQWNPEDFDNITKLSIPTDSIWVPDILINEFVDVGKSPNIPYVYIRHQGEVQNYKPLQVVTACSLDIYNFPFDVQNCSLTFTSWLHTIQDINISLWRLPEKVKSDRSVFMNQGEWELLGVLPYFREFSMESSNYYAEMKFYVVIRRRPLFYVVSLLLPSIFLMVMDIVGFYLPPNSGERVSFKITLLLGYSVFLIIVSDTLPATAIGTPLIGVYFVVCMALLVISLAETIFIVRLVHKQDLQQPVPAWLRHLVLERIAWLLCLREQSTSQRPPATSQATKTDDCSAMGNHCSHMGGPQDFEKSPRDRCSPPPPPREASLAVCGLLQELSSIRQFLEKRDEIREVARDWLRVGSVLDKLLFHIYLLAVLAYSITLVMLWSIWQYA
Put plainly: Displacement of [3H]LSD from human 5-HT3 receptor expressed in HEK cell membranes after 1.5 hrs by microbeta scintillation counting method. The procedure, abridged: as §1

In assay [5] the target is 5-hydroxytryptamine receptor 2B (Homo sapiens, UniProt P41595). Briefly: Displacement of [3H]LSD from human 5-HT2B receptor expressed in HEK cell membranes after 1.5 hrs by microbeta scintillation counting method.
Sequence of 5-hydroxytryptamine receptor 2B (P41595 whole entry): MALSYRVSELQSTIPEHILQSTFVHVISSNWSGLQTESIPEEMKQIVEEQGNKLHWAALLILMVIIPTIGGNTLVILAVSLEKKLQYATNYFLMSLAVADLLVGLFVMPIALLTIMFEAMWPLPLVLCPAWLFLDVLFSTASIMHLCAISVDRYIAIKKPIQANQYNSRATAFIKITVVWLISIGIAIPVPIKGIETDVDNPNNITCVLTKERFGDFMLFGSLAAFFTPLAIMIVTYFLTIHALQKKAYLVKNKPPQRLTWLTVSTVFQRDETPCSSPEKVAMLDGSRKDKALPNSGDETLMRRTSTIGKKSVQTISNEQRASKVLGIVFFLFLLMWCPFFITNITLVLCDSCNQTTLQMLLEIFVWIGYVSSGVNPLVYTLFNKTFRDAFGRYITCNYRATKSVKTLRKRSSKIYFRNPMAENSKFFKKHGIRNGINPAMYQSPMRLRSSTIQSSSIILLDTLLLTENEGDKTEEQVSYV
Assay [6] is filed under the species Homo sapiens. Put plainly: Selectivity index, ratio of Ki for human 5-HT1D receptor to Ki for human 5-HT7 receptor. The procedure, abridged: (§2)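 Selectivity index taken as Ki at the other 5-HT receptor subtype divided by Ki at 5-HT7R, each from [3H]LSD membrane binding run by the NIMH PDSP. Ki values are means of at least three experiments in triplicate.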
The species entered for assay [7] is Homo sapiens. Briefly: Selectivity index, ratio of Ki for human 5-HT6 receptor to Ki for human 5-HT7 receptor. The procedure, abridged:
as §2

In assay [8] the target is T3, 5-hydroxytryptamine receptor 2C (Homo sapiens, UniProt P28335).
T3 sequence (P28335 whole entry): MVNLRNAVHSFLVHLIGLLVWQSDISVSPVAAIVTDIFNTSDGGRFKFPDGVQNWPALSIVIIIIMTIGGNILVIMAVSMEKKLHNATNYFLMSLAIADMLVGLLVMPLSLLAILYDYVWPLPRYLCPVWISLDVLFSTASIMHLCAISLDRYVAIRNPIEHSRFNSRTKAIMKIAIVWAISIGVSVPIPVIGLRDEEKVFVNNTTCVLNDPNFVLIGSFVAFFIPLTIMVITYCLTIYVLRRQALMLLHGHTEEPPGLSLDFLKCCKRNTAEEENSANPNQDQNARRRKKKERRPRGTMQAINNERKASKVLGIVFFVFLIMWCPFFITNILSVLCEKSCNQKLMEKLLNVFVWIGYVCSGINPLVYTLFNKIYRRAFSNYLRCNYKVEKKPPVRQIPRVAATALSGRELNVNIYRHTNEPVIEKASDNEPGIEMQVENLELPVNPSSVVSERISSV
Briefly: Displacement of [3H]LSD from human 5-HT2C receptor expressed in HEK cell membranes after 1.5 hrs by microbeta scintillation counting method. The procedure, abridged:
as §1

The target of assay [9] is 5-hydroxytryptamine receptor 2A (Homo sapiens, UniProt P28223). Put plainly: Displacement of [3H]LSD from human 5-HT2A receptor expressed in HEK cell membranes after 1.5 hrs by microbeta scintillation counting method. The procedure, abridged:
as §1

The species named for assay [10] is Homo sapiens. Briefly: Selectivity index, ratio of Ki for human 5-HT1E receptor to Ki for human 5-HT7 receptor. Summed up:
as §2

The target of assay [11] is 5-hydroxytryptamine receptor 1B (Homo sapiens, UniProt P28222). Briefly: Displacement of [3H]LSD from human 5-HT1B receptor expressed in HEK cell membranes after 1.5 hrs by microbeta scintillation counting method. Summed up: as §1
Sequence of 5-hydroxytryptamine receptor 1B (P28222 whole entry): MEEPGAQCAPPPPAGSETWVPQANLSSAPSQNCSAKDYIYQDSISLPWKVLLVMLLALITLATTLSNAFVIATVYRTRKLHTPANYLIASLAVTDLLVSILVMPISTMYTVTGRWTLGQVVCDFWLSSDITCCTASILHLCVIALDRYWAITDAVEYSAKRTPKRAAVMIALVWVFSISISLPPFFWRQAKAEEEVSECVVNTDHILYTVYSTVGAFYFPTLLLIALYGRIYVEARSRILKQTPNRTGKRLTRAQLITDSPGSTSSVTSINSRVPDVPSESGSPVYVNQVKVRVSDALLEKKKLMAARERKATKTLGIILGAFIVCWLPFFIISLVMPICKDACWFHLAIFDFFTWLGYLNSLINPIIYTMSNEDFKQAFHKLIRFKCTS
The target in assay [12] is T1, 5-hydroxytryptamine receptor 7. Put plainly: Inverse agonist activity at human 5-HT7 receptor expressed in HEK293 cells assessed as decrease in Gs protein-mediated cAMP accumulation by luminescence-based assay. The format is functional, cell-based. The procedure, abridged:
(§3)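 HEK293 cells transiently transfected by calcium phosphate with human 5-HT7R and GloSensor-22F cAMP biosensor. After 5-6 h recovery, loaded with GloSensor reagent in HBSS/20 mM HEPES, pH 7.4. Test compounds at 0.01 nM-100 μM final; antagonist mode uses 5-HT stimulation. Luminescence read. Data normalised to 5-HT or SB269970 (100%) and vehicle (0%). Three experiments, at least triplicate.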

Assay [13] is filed under the species Homo sapiens. Briefly: Selectivity index, ratio of Ki for human 5-HT2B receptor to Ki for human 5-HT7 receptor. The procedure, abridged: as §2
The target in assay [14] is T1, 5-hydroxytryptamine receptor 7. Briefly: Antagonist activity at human 5-HT7 receptor expressed in HEK293 cells assessed as inhibition of Gs protein-mediated cAMP accumulation by luminescence-based assay relative to SB269970. The format is functional, cell-based. Summed up: as §3
Assay [15] addresses 5-hydroxytryptamine receptor 6 (Homo sapiens, UniProt P50406). Put plainly: Displacement of [3H]LSD from human 5-HT6 receptor expressed in HEK cell membranes after 1.5 hrs by microbeta scintillation counting method. The procedure, abridged: as §1
For assay [16], the target named is 5-hydroxytryptamine receptor 4 (Homo sapiens, UniProt Q13639). Put plainly: Displacement of [3H]LSD from human 5-HT4 receptor expressed in HEK cell membranes after 1.5 hrs by microbeta scintillation counting method. The procedure, abridged:
as §1

For assay [17], the target named is 5-hydroxytryptamine receptor 1E (Homo sapiens, UniProt P28566). Briefly: Displacement of [3H]LSD from human 5-HT1E receptor expressed in HEK cell membranes after 1.5 hrs by microbeta scintillation counting method. Summed up:
as §1

Assay [18] has as its target T1, 5-hydroxytryptamine receptor 7. This is another data set of the same source.

Structures are written as SMILES. Calls of active or inactive are those of the source. The rule behind the calls is not given here.

Sequence of 5-hydroxytryptamine receptor 6 (P50406 whole entry): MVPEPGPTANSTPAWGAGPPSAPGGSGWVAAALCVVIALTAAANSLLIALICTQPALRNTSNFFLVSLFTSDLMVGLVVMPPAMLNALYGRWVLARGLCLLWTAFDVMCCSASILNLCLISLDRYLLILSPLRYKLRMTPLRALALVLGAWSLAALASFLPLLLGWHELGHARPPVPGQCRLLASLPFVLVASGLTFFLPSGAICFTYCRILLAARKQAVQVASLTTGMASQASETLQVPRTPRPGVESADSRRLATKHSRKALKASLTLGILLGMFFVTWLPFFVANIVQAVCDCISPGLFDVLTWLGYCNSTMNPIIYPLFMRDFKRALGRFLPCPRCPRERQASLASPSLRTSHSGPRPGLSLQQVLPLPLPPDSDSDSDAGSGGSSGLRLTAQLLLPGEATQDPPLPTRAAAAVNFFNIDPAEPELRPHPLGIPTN
Sequence of 5-hydroxytryptamine receptor 5A (P47898 whole entry): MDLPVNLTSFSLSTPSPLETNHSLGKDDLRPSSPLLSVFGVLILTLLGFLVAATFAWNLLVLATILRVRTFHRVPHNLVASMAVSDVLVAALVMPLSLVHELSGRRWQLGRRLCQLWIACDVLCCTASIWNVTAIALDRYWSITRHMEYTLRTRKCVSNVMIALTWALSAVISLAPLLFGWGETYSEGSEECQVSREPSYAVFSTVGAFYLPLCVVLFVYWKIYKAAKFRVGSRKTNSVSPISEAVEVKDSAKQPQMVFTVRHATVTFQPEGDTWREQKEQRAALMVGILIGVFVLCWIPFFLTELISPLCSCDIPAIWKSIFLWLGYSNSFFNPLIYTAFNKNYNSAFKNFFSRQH
Sequence of 5-hydroxytryptamine receptor 1E (P28566 whole entry): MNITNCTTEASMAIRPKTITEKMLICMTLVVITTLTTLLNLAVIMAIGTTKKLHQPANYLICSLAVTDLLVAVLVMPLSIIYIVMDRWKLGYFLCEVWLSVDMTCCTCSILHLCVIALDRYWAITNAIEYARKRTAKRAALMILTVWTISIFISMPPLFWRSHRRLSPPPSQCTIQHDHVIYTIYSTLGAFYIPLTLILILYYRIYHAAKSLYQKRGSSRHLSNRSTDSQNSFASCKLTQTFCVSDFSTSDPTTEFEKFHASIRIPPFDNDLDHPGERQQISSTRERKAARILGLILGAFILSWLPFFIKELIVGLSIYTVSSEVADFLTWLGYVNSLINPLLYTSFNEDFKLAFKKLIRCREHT
Sequence of 5-hydroxytryptamine receptor 4 (Q13639 whole entry): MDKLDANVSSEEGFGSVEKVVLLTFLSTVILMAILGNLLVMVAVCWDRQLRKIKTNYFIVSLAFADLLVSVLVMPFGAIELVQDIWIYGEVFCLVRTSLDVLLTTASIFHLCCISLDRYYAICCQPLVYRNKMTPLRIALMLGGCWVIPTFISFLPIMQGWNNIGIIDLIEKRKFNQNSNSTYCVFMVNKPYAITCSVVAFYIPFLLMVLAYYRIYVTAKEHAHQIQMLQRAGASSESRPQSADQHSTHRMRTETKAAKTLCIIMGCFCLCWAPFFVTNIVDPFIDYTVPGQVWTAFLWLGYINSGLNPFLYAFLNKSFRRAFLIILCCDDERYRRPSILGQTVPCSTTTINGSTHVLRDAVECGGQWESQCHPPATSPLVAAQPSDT
Sequence of 5-hydroxytryptamine receptor 1D (P28221 whole entry): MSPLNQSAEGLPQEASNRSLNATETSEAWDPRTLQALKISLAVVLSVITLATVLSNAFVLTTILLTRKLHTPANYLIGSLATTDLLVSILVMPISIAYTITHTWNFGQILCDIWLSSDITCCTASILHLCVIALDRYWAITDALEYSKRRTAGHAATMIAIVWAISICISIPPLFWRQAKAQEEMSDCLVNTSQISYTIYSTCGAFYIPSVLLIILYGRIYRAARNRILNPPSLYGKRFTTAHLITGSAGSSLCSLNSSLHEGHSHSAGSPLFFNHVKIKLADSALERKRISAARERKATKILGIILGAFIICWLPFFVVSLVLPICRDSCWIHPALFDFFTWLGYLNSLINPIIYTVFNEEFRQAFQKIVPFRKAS
Sequence of 5-hydroxytryptamine receptor 2A (P28223 whole entry): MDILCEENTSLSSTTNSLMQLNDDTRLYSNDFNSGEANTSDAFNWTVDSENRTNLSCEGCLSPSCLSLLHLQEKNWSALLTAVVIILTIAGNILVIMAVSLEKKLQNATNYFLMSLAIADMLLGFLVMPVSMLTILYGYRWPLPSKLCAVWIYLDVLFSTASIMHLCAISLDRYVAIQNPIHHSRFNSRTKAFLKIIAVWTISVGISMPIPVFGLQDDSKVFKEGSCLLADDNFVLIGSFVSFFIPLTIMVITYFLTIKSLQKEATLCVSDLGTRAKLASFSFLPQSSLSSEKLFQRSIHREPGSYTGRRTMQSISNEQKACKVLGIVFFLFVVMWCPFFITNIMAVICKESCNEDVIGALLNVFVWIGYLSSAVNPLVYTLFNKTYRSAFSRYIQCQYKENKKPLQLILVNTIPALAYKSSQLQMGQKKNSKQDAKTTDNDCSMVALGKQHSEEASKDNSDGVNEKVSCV

Regarding `Fc1ccc(-c2n[nH]c3c2CCNCC3)cc1`, the Ki in [1] is greater than 10000 nM; in assay [2], 636 nM; in assay [4] it was greater than 10000 nM; in assay [5], 97 nM; in assay [8], 200 nM; in [9], 175 nM. In addition, the Ki in assay [11] is greater than 10000 nM; in assay [15] it was 416 nM; in assay [16], greater than 10000 nM; in [17] it was 793 nM. Further, the IC50 in assay [3] was 6980 nM. Also, the Ratio Ki in assay [6] was found to be 6.1; in assay [7], 4; in assay [10] it was 7.6; in assay [13], 0.9. Further, in assay [12], the result was Active. Moreover, in [14], the Imax is 98.4%. The response in [18] was half-maximal at 188 nM (EC50).
On to `Cc1ccc(-c2noc3c2CCNCC3)cc1`, for which the Ki in assay [1] stood at 1140 nM; in assay [2], 147 nM; in assay [4] it was 420 nM; in assay [5], 150 nM; in assay [8], 20 nM; in assay [9], 138 nM. For the same compound, the inhibitory constant (Ki) in assay [11] was greater than 10000 nM; in [15], 492 nM; in assay [16], greater than 10000 nM; in assay [17], 1790 nM. Moreover, inhibition in assay [3] was half-maximal at 844 nM (IC50). Moreover, the Ratio Ki in assay [6] turned out to be 9.2; in assay [7] it was 30.8; in [10], 112; in assay [13], 9.4. Further, the result in assay [12] was Active. Besides, the Imax in [14] worked out at 95.8%. This compound also returned a 50% effective concentration (EC50) in [18] of 40.8 nM.
Regarding `Clc1ccc(-c2n[nH]c3c2CCNCC3)cc1`, the Ki was greater than 10000 nM in assay [1]; 2110 nM in assay [2]; greater than 10000 nM in [4]; 100 nM in assay [5]; 799 nM in [8]; 187 nM in [9]. Moreover, the Ki in assay [11] is greater than 10000 nM; in [15], 248 nM; in [16], greater than 10000 nM; in assay [17], 1370 nM. Moreover, inhibition in assay [3] was half-maximal at 7790 nM (IC50). The Ratio Ki is 70.5 in assay [6], 8.3 in assay [7], 45.5 in assay [10] and 3.3 in assay [13]. For the same compound, in [12], the result was Active. Besides, in assay [14], the Imax stood at 94.8%. Also, the midpoint of the response in [18], the EC50, lay at 162 nM.
